In ChEMBL document CHEMBL2086389, “Synthesis and biological evaluation of crown ether fused quinazoline analogues as potent EGFR inhibitors” (Bioorg Med Chem Lett, 2012):
Active and inactive are the calls of the source. No cut-off for these calls is given here.

Columns and labels:
[1] = target: T1, Epidermal growth factor receptor (Homo sapiens, UniProt P00533); assay: Inhibition of EGFR using GST-Crk as substrate assessed as phosphorylated Crk level after 20 mins by SDS-PAGE analysis
Summary of the method: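 Kinase mix was incubated with inhibitor at 0, 0.5, 2.5, 12.5 and 62.5 nM on ice for 10 min, then at 30 °C for 20 min. The reaction was quenched with SDS sample buffer at 100 °C for 4 min. Proteins were run on 10% SDS–PAGE and the dried gel was quantified by phosphorimager.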

[2] = target: Tyrosine-protein kinase ABL1 (Homo sapiens) (UniProt P00519); assay: Inhibition of Abl at >[…] nM
[3] = Volume of distribution at steady state in rat at 35 mg/kg, iv and 35 mg/kg, po; type: ADME, organism-based; details: in vivo, read-out: Vdss
Summary of the method: (§1)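 Rats given a single oral dose (35 mg/kg) and a separate single intravenous dose (35 mg/kg). Pharmacokinetic parameters were derived from these two dosings.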

[4] = Half life in rat at 35 mg/kg, po; type: ADME, organism-based; design: dose 35 mg/kg, route oral; details: in vivo; summary of the method: as §1
[5] = target: T1, Epidermal growth factor receptor; assay: Inhibition of EGFR-mediated intracellular tyrosine phosphorylation in EGF-stimulated human A431 cells after 2.5 hrs by SDS-PAGE analysis; type: cell-based, A-431
Summary of the method: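 A431 cells were grown 2 days in DMEM with 10% FCS at 37 °C, 5% CO₂, then serum-starved 18 h. Inhibitor was added at 0, 10, 50, 250 and 1000 nM for 2.5 h at 37 °C. Cells were stimulated with 100 ng/ml EGF for 5 min and lysed in SDS buffer with 1 mM vanadate. Lysates were run on 10% SDS–PAGE, immunoblotted with anti-phosphotyrosine (pY99, 4G10), detected by ECL, and quantified by densitometry.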

[6] = Oral bioavailability in rat at 35 mg/kg; type: ADME, organism-based; details: in vivo; summary of the method: as §1
[7] = Cmax in rat at 35 mg/kg, po; type: ADME, organism-based; design: dose 35 mg/kg, route oral; details: in vivo; summary of the method: as §1
[8] = target: Tyrosine-protein kinase ABL2 (Homo sapiens) (UniProt P42684); assay: Inhibition of Arg at >[…] nM
[9] = Mean residence time in rat at 35 mg/kg, iv and 35 mg/kg, po; type: ADME, organism-based; details: in vivo; summary of the method: as §1
Rattus norvegicus = assay: AUC in rat at 35 mg/kg, po; type: ADME, organism-based, Plasma; design: dose 35 mg/kg, route oral; details: in vivo; summary of the method: as §1
[10] = Clearance in rat at 35 mg/kg, iv and 35 mg/kg, po; type: ADME, organism-based; details: in vivo; summary of the method: as §1
A-431 = assay: Antitumor activity against human A431 cells xenografted in mouse assessed as inhibition of tumor growth administered as po qd; type: functional, organism-based
Summary of the method: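 Mice carried A431 xenografts. At a tumor volume of about 20 mm³ they were randomized, n = 10/group. Dosing was oral, once daily, at 30, 60 and 120 mg/kg in 0.5% CMC-Na vehicle, for 18–30 days. The positive control was Taxol 30 mg/kg ip once weekly. Tumor size was followed.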

[11] = target: Proto-oncogene tyrosine-protein kinase Src (Homo sapiens) (UniProt P12931); assay: Inhibition of c-Src at >1000 nM
Proto-oncogene tyrosine-protein kinase Src (Homo sapiens), sequence (P12931 2-536 limits assumed): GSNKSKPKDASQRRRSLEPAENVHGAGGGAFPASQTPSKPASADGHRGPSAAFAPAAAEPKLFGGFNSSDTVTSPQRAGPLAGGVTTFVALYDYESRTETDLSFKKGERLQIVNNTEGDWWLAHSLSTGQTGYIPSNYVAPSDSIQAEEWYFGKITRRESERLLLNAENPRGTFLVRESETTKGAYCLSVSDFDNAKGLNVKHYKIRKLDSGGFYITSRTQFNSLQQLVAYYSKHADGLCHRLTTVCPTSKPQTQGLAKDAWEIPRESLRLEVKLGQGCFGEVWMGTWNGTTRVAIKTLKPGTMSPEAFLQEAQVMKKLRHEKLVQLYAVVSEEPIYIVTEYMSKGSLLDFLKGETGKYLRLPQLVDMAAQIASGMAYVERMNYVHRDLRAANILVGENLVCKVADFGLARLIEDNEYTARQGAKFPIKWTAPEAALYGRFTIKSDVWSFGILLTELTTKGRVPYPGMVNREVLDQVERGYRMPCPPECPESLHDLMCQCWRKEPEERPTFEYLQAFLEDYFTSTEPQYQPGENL

T1 sequence (P00533 whole entry): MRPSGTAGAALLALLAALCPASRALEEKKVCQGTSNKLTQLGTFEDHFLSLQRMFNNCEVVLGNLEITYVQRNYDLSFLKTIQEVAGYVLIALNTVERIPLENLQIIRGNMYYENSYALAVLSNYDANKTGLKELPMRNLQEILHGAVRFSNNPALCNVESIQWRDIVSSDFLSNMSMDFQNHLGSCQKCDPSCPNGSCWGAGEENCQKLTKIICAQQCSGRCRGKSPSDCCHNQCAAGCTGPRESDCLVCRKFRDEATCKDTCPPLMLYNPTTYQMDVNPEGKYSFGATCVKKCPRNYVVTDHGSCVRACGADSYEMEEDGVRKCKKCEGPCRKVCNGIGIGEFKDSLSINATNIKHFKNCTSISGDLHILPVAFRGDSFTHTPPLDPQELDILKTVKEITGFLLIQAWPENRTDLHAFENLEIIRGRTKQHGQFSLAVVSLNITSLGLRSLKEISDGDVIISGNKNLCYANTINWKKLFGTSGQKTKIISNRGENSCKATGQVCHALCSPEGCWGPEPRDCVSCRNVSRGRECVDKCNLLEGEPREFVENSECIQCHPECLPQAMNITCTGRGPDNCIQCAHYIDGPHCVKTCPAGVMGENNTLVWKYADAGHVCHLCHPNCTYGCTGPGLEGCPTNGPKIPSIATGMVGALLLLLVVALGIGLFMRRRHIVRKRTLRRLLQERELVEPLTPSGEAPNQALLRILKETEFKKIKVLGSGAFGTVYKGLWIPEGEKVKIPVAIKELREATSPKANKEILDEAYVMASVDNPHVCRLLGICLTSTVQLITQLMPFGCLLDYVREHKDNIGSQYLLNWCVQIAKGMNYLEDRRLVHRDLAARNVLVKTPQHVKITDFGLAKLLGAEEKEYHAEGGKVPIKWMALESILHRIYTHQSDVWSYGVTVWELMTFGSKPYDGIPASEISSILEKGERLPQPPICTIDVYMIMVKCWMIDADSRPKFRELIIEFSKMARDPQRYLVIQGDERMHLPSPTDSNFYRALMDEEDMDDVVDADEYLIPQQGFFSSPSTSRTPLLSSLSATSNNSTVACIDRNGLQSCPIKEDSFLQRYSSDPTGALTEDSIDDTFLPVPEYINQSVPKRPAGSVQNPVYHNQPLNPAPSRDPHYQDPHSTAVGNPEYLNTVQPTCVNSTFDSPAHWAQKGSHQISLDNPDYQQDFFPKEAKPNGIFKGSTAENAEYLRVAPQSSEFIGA
Tyrosine-protein kinase ABL1 (Homo sapiens), sequence (P00519 whole entry): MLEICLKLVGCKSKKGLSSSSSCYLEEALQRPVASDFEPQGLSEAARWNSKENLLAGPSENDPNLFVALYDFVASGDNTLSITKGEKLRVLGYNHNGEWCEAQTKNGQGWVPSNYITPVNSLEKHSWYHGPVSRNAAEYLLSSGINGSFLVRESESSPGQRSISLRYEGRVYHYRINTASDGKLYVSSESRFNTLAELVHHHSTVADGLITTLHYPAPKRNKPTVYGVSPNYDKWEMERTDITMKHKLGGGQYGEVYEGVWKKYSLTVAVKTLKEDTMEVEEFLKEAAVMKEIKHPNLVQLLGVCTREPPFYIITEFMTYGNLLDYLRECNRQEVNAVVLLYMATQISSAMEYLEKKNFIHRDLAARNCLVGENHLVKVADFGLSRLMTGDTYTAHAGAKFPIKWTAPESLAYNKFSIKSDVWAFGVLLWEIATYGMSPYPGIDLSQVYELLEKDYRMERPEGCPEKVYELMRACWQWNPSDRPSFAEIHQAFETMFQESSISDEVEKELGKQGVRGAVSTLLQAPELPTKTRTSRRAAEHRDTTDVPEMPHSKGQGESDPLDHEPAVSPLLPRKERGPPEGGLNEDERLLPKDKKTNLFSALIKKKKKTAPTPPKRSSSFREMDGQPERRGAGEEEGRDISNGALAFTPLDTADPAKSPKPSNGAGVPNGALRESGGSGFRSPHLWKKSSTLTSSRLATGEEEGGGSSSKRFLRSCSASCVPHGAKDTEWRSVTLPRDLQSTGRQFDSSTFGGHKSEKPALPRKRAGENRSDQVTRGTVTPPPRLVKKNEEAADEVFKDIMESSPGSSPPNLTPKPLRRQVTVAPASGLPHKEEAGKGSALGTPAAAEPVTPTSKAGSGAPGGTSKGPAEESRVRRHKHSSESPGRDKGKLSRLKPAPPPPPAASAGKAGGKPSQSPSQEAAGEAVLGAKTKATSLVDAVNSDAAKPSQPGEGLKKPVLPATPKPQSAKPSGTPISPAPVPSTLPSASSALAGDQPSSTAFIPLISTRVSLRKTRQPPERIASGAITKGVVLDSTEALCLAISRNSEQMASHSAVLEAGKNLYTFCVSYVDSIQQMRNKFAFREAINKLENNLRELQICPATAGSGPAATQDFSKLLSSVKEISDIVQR
Tyrosine-protein kinase ABL2 (Homo sapiens), sequence (P42684 whole entry): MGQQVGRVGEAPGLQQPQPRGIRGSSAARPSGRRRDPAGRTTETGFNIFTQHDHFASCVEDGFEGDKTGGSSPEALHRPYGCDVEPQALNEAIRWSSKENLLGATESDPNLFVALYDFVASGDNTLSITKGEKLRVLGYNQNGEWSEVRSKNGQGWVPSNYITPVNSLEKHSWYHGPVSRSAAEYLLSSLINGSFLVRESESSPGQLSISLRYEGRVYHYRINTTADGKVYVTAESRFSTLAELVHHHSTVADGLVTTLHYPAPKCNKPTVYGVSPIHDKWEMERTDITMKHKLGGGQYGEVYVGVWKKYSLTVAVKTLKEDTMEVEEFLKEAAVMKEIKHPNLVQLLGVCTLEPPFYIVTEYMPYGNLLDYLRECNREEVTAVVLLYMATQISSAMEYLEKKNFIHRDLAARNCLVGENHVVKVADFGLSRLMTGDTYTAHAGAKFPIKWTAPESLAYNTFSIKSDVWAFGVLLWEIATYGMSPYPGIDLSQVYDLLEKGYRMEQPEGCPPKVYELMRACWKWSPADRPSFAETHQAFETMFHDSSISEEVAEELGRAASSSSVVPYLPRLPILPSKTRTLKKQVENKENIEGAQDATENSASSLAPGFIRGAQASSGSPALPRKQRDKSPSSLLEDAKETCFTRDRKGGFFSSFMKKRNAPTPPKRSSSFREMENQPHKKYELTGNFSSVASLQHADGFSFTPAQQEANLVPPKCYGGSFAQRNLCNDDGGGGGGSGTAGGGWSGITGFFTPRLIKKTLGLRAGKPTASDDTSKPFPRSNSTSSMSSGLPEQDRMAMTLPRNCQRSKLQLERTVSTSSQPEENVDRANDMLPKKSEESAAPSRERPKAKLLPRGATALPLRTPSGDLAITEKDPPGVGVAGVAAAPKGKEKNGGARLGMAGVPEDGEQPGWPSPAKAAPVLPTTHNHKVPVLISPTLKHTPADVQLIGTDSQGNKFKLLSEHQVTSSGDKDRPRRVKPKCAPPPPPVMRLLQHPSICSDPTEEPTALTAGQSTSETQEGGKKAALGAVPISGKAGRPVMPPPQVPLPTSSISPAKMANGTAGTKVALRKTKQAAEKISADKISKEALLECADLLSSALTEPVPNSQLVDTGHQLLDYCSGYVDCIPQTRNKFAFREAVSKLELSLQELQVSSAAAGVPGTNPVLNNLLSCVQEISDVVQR

For `Cc1ccc(S(=O)(=O)N2CCOc3cc4ncnc(Nc5cccc(Br)c5)c4cc3OCC2)cc1`, the IC50 [1] was 150 nM.
In the case of `C#Cc1cccc(Nc2ncnc3cc4c(cc23)OCCOCCOCCO4)c1` [ICOTINIB], the inhibition [2] is reported as “inactive”, the Vd [3] is reported as 3.9 L/kg and the half-life [4] is reported as 2.8 h. The IC50 [5] was 45 nM, the bioavailability [6] was 52% and the Cmax [7] was 6120 ng/mL. For the same compound, the inhibition [8] was “inactive”, the MRT [9] was 6.9 h and the AUC (Rattus norvegicus) was 49.4 µg/mL. For the same compound, the IC50 [1] was 2 nM, the clearance [10] was 21 mL/min/kg and the inhibition (A-431) was “Dose-dependent effect”. For the same compound, the inhibition [11] was “inactive”.
For `Brc1cccc(Nc2ncnc3cc4c(cc23)OCCOCCO4)c1`, the IC50 [1] was 55 nM.
Work on `Brc1cccc(Nc2ncnc3cc4c(cc23)OCCCO4)c1` yielded an IC50 [1] of 85 nM.
`Brc1cccc(Nc2ncnc3cc4c(cc23)OCCCSCCCO4)c1` gave an IC50 [5] greater than 1000 nM and an IC50 [1] of 8 nM.
In the case of `Clc1cccc(Nc2ncnc3cc4c(cc23)OCCOCCOCCO4)c1`, the IC50 [5] is reported as 55 nM and the IC50 [1] is reported as 2 nM.
Compound `Brc1cccc(Nc2ncnc3cc4c(cc23)Oc2ccccc2O4)c1` has an IC50 [1] of 120 nM.
`Fc1ccc(Nc2ncnc3cc4c(cc23)OCCOCCOCCO4)cc1Cl` showed an IC50 [5] of 45 nM and an IC50 [1] of 2 nM.
`Brc1cccc(Nc2ncnc3cc4c(cc23)OCCOCOCOCCO4)c1` gave an IC50 [5] of 50 nM and an IC50 [1] of 5 nM.
For `Brc1cccc(Nc2ncnc3cc4c(cc23)OCCSCCO4)c1`, the IC50 [5] was greater than 1000 nM and the IC50 [1] was 7 nM.
In the case of `Brc1cccc(Nc2ncnc3cc4c(cc23)OCCOCCOCCO4)c1`, the IC50 [5] is reported as 50 nM and the IC50 [1] is reported as 5 nM.
